HSP90 inh = HSP90 refolding inhibition in rabbit reticulocyte lysate. luciferase refolding luminescence, 3 h. inhibition, % at 5.6 µM. 0.91% of 290,000 active. AID 1789;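 active = inhibition above the screen-wide mean plus 3 SD, computed separately per campaign, cut at about 16% in these data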;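 note: inhibitors lower the luminescence because luciferase stays unfolded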
FLuc inh counter = Photinus pyralis luciferase inhibition counter-screen | ATPLite firefly luciferase biochemical luminescence, 10 min | inhibition, % at 10 µM | 1.5% of 200,000 active;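 active = inhibition above about 50% when tested at 10 µM, limit read from the data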
Target sequence (P08659 whole entry, looked up): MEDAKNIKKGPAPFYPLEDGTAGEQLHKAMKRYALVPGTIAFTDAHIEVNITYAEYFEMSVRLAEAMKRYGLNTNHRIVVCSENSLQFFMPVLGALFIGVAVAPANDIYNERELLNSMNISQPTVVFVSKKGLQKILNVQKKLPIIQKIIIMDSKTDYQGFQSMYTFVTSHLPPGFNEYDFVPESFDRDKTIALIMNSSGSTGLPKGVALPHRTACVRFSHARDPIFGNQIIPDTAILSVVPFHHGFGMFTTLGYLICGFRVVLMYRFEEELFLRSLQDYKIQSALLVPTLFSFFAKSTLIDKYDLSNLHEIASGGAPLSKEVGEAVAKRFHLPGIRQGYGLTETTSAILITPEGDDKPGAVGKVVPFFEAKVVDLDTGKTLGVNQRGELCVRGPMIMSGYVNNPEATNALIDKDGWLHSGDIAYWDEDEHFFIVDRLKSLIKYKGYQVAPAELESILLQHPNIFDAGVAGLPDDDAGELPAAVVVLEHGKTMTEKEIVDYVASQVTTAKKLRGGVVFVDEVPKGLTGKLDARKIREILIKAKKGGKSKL
STAT3 blocker = reduces IL-6 driven STAT3 reporter signal; U3A cells, IL-6 STAT3-luciferase reporter, luminescence; host cell line lacks STAT1; inhibition, % at 5.5 µM; 0.89% of 190,000 active;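 active = inhibition above the mean inhibition across all screened compounds plus 3 SD, cut at about 44% in these data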
PPC-1+TRAIL kill = compounds killing PPC-1 cancer cells with TRAIL present (potentiator screen, no TRAIL-free arm); PPC-1 cells + TRAIL, ATPLite viability luminescence; cell killing (% activity), % at 4 µM or 5 µM; 0.41% of 220,000 active; AID 1443;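 active = cell killing above 50% in the first pass at 4 µM, then a duplicate retest at 5 µM averaging 50% or more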
FLuc act counter = affects firefly luciferase, flagging false hits in luciferase stimulation screens | P08659 | ATPlite luciferase biochemical, luminescence, 10 min; 0 = ATP-free wells, 1 = DMSO control | activation factor at 10 µM | 200,000 tested, under 10 active;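 active = luciferase activation factor, scaled between plate controls, of at least 2 with compound at 10 µM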
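assay system = Luciferase/luciferin detection reagent, cell-free biochemical luciferase assay | also added = ATP substrate | times = 10 min post-reagent at room temperature | measured by = luminescence from luciferase reaction | measure = luciferase activation, seen as luminescence increase over controls | benchmarks = low control with PBS replacing ATP, high control enzyme plus ATP without compound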
TRAIL sens C8 = caspase-8 TRAIL sensitization | inhibition (viability loss, TRAIL sensitization), % at 10 µM | NB7+C8 cells + TRAIL, ATPlite viability luminescence | 1% of 360,000 active | AID 624354;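 active = compounds causing at least 50% loss of cell viability in the single-dose screen, relative to plate controls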
Large screens that a line does not name were inactive. Most compounds without a hit are left out; they make up all but 2.2% or so of the library.

COc1cc(/C=N/NC(=O)c2cc(-c3cccs3)nc3ccccc23)ccc1O	none (no result: FLuc inh counter, STAT3 blocker, FLuc act counter)
COc1ccccc1C/C(N)=N/OC(=O)c1cccc([N+](=O)[O-])c1	TRAIL sens C8 76
COc1ccc(Cc2c(-c3cccc(Cl)c3)nc3ccc(C)cn23)c(C)c1	none (no result: HSP90 inh, FLuc inh counter, STAT3 blocker, PPC-1+TRAIL kill, FLuc act counter)
Cc1c(P(=S)(c2ccccc2)c2ccccc2)[n+]2ccccc2n1CCc1ccccc1	TRAIL sens C8 52.7 (no result: HSP90 inh, FLuc inh counter, STAT3 blocker, PPC-1+TRAIL kill, FLuc act counter)
Cc1cc(C)cc(-n2c3ccc(NC(=S)NC4CCCCC4)cc3c(=O)n2C)c1	none (no result: HSP90 inh, FLuc inh counter, STAT3 blocker, PPC-1+TRAIL kill, FLuc act counter)
COc1ccc(/C=C/C(=O)Nc2ccccc2C(=O)N2CCCC2)cc1	none
CCOc1ccc2nc(NC(=O)c3cccc(N4C(=O)CCC4=O)c3)sc2c1	TRAIL sens C8 56.0 (no result: HSP90 inh, FLuc inh counter, STAT3 blocker, PPC-1+TRAIL kill, FLuc act counter)
CC(=O)Nc1ccc(NC(=O)CSc2nnc(C)n2-c2ccccc2)cc1	none (no result: FLuc inh counter, STAT3 blocker, PPC-1+TRAIL kill, FLuc act counter)
Cc1cccc(NC(=S)NC(=O)c2cccs2)n1	none
O=C(NC(=S)Nc1nc2ccccc2s1)c1ccco1	FLuc inh counter 80, TRAIL sens C8 77
O=C(CCl)Nc1ncc(S(=O)(=O)c2ccc([N+](=O)[O-])cc2)s1	TRAIL sens C8 51 (no result: HSP90 inh, FLuc inh counter, STAT3 blocker, PPC-1+TRAIL kill, FLuc act counter)
Cc1c(C(=O)NCc2cccc(C(F)(F)F)c2)sc(=O)n1Cc1ccc(F)cc1	none (no result: HSP90 inh, FLuc inh counter, STAT3 blocker, PPC-1+TRAIL kill, FLuc act counter)
O=C(O)c1ccc(N=Nc2c(O)[nH]c3ccc(Br)cc23)cc1	HSP90 inh 18 (no result: FLuc inh counter, STAT3 blocker, PPC-1+TRAIL kill, FLuc act counter)
O=[N+]([O-])c1ccc2[nH]c(=S)sc2c1	none (no result: HSP90 inh, FLuc inh counter, STAT3 blocker, PPC-1+TRAIL kill, FLuc act counter)
O=C(Cc1ccc(NC2=NC3CS(=O)(=O)CC3S2)cc1)N1CCN(c2ccc(F)cc2)CC1 (configuration not stated)	none (no result: FLuc inh counter, STAT3 blocker, PPC-1+TRAIL kill, FLuc act counter)
COc1cccc(CNC(=O)c2cccc(NC(=O)C3=C(C)OCCS3)c2)c1	none (no result: FLuc inh counter, STAT3 blocker, PPC-1+TRAIL kill, FLuc act counter)
O=C(Nc1cc(S(=O)(=O)Nc2ccc(Cl)cc2)ccc1O)c1ccc(S(=O)(=O)N2CCCCCC2)cc1	none
CCN(CC)c1ccc(NC(=O)Nc2ccccc2)cc1	TRAIL sens C8 59 (no result: FLuc inh counter, STAT3 blocker, PPC-1+TRAIL kill, FLuc act counter)
O=C(N/N=C/c1ccc(OC(=O)c2ccco2)cc1)c1ccccn1	FLuc inh counter 52
COc1ccc2nc(-c3ccc(F)cc3)sc2c1	TRAIL sens C8 65 (no result: HSP90 inh, FLuc inh counter, STAT3 blocker, PPC-1+TRAIL kill, FLuc act counter)
CC(C)c1ccc(NC(=O)c2sccc2-n2cccc2)cc1	none
COc1ccc(N2CCN(C3CC(=O)N(Cc4ccc(N5CCCC5=O)cc4)C3=O)CC2)cc1 (configuration not stated)	none
O=C(CNC(=O)c1ccccc1Br)N/N=C/c1cc(Br)ccc1O	none
Cn1cccc1C(=O)OCC(=O)NC(=O)NC1CCCCC1	none
O=C(Nc1ccccc1)Nc1ccc(C(=O)N2CCOCC2)cc1	FLuc inh counter 55
CC(=O)Nc1ccc(N=Cc2c(O)c3ccccc3oc2=O)cc1	none (no result: FLuc inh counter, STAT3 blocker, PPC-1+TRAIL kill, FLuc act counter)
Cc1cccc(-c2cc(C(=O)N/N=C/c3cccnc3)c3ccccc3n2)c1	none (no result: HSP90 inh, FLuc inh counter, STAT3 blocker, PPC-1+TRAIL kill, FLuc act counter)
Cc1ccsc1C(=O)N/N=C/c1ccc2c(c1)OCO2	FLuc inh counter 64
Cc1ccccc1NC(=O)C(C)OC(=O)C1CCCO1 (configuration not stated)	none (no result: HSP90 inh, FLuc inh counter, STAT3 blocker, PPC-1+TRAIL kill, FLuc act counter)
CCN(CCNCC(O)COc1ccccc1C(C)C)c1cccc(C)c1 (configuration not stated)	none (no result: FLuc inh counter, STAT3 blocker, PPC-1+TRAIL kill, FLuc act counter)
O=C1CCC2S/C(=C/Nc3ccc(C(F)(F)F)cc3)C(=O)N12 (configuration not stated)	STAT3 blocker 78
OC(c1cccc(Cl)c1)c1ncc(-c2ccc(C(F)(F)F)cc2)[nH]1 (configuration not stated)	none (no result: HSP90 inh, FLuc inh counter, STAT3 blocker, PPC-1+TRAIL kill, FLuc act counter)
NC(Cc1ccccc1)c1csc(NC(=O)Nc2ccccc2Oc2ccccc2)n1 (configuration not stated)	TRAIL sens C8 75 (no result: HSP90 inh, FLuc inh counter, STAT3 blocker, PPC-1+TRAIL kill, FLuc act counter)
COc1cc2ccccc2cc1C(=O)NCC(c1cccs1)N(C)C (configuration not stated)	FLuc inh counter 63.8
CC(NC(=O)NC(=O)c1cccc(Cl)c1)c1ccccc1 (configuration not stated)	none (no result: FLuc inh counter, STAT3 blocker, PPC-1+TRAIL kill, FLuc act counter)
C=Cc1ccc(Cn2c(C)c(C(=O)NCc3cccc(C(F)(F)F)c3)sc2=O)cc1	TRAIL sens C8 51 (no result: HSP90 inh, FLuc inh counter, STAT3 blocker, PPC-1+TRAIL kill, FLuc act counter)
Nc1cccc(-c2cn3cc(C(F)(F)F)cc(Cl)c3n2)c1	FLuc inh counter 67.8
Cc1cnc(C)c(N2CCC(C(=O)NCc3cccs3)CC2)n1	none
CC1C=CCC2C(=O)N(c3cc(Cl)ccc3O)C(=O)C12 (configuration not stated)	none
O=C1/C(=C/c2ccc(O)cc2)CCc2ccc([N+](=O)[O-])cc21	none
Cc1ccccc1-n1nnnc1Sc1nnnn1-c1ccccc1	TRAIL sens C8 55.1
Cc1ccc(S(=O)(=O)N2C[C@H]3[C@H]4C(=O)N(C5CCCCC5)C(=O)[C@H]4CC(=O)[C@H]3[C@@H]2c2cccc3ccccc23)cc1	TRAIL sens C8 60 (no result: HSP90 inh, FLuc inh counter, STAT3 blocker, PPC-1+TRAIL kill, FLuc act counter)
Cc1ccc(-n2c(C)cc(/C=N/Nc3ccc([N+](=O)[O-])cn3)c2C)cc1	none
CC(=O)c1ccc(NC(=O)Nc2ccccc2)cc1	TRAIL sens C8 60
COc1ccc(C2=Nc3ccccc3OC2)cc1	FLuc inh counter 51
Cc1cccc(Cn2nc(C)cc2NC(=O)CCCn2ccc([N+](=O)[O-])n2)c1	none
O=[N+]([O-])c1cc(/C=N/Nc2nc3ccccc3[nH]2)c(O)cc1O	PPC-1+TRAIL kill 53 (no result: TRAIL sens C8)
O=C(N/N=C/c1ccc(Cl)c([N+](=O)[O-])c1)c1ccc2c(c1)OCCO2	none (no result: HSP90 inh, FLuc inh counter, STAT3 blocker, PPC-1+TRAIL kill, FLuc act counter)
O=C(NC(=S)/C(=C1\CCCCCN1)[N+](=O)[O-])c1ccccc1	TRAIL sens C8 78 (no result: HSP90 inh, FLuc inh counter, STAT3 blocker, PPC-1+TRAIL kill, FLuc act counter)
Nc1ccc(Nc2nc(-c3ccncc3)cs2)cc1	FLuc inh counter 59
O=C(OCn1ncc(Br)c(Br)c1=O)c1ccc(F)cc1	TRAIL sens C8 94.9
N#Cc1c(N2C(=O)Nc3ccccc3N2O)sc2c1CCCCCC2	FLuc inh counter 56
